The source of these data is publication PMC6916429 (ACS infectious diseases, 2019).

Experiment [1] concerns S. aureus biofilms (UAMS-1). The experiment is described as follows: Biofilm killing assay. The format is cell-based. The note with it: 10 times the MIC, 24 hours, compared with the control. The essentials:
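Overnight stationary UAMS-1 culture diluted 1:20 in BHI broth and grown 24 h at 37 °C in tissue-culture-treated 96-well plates. Wells PBS-washed twice, then exposed to test compound in fresh medium for 24 h. Washed again, biofilms disrupted by sonication in PBS, serially diluted, and spotted on BHI agar overnight at 37 °C for cfu counts. One-way ANOVA with Dunnett's test.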

Experiment [2] addresses T1, S. aureus ClpP (caseinolytic protease) (S. aureus NCTC 8325), Q2G036.
T1 chain: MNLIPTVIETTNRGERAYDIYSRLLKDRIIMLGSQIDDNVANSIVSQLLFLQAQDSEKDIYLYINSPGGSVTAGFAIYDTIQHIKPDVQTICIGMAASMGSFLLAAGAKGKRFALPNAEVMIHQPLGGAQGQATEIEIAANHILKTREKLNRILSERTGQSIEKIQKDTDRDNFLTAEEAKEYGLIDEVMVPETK
Kind of experiment: AUC. The note with it: remark: other sources report otherwise.

Experiment [3] addresses T1, S. aureus ClpP (caseinolytic protease) …. The experiment is described as follows: crystal structure. The settings on record: remark: other sources report otherwise.

Values joined by “and” are separate entries in the source; they are usually repeats but may differ in a detail not shown here. Equal values may be shown once.

On to `CO[C@H]1/C=C/O[C@@]2(C)Oc3c(C)c(O)c4c(O)c(c(/C=N/N5CCN(C)CC5)c(O)c4c3C2=O)NC(=O)/C(C)=C\C=C\[C@H](C)[C@H](O)[C@@H](C)[C@@H](O)[C@@H](C)[C@H](OC(C)=O)[C@@H]1C` [rifampin], for which the “reduction in growth of mature S. aureus biofilms” value in experiment [1] is recorded as “limited reduction”.

B1: S. aureus ClpP (caseinolytic protease), Q2G036 1-195 (enzyme)
chain: T1 chain
On to B1, for which the stoichiometry N (commonly the number of molecules, sites or subunits per partner or assembly) in experiment [2] was 14 and 7; in experiment [3], 14.
